From ChEMBL document CHEMBL2406998, “Discovery of benzamide analogs as negative allosteric modulators of human neuronal nicotinic receptors: pharmacophore modeling and structure-activity relationship studies” (Bioorg Med Chem, 2013)
The source made the active and inactive calls. No cut-off for these calls is given here.

Assays:
[1] = target: T1, Neuronal acetylcholine receptor; alpha4/beta2 (Homo sapiens, UniProt P17787+P43681); experiment: Agonist activity at human alpha4beta2 nAChR; type: protein-complex assay
T1 sequence (P17787 whole entry): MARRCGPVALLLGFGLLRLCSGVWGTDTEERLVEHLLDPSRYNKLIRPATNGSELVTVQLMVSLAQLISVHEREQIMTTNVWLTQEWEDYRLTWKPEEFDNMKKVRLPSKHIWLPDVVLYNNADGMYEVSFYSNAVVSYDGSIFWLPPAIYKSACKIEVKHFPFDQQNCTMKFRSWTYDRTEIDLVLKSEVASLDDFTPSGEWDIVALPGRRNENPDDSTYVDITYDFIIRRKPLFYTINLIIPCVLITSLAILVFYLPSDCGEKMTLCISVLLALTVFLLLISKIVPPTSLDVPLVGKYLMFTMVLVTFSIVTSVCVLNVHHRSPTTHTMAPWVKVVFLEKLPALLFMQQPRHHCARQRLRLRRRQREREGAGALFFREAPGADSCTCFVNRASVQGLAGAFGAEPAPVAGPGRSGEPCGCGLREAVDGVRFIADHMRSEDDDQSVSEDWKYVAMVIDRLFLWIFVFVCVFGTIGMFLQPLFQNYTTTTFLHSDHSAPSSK
T1 sequence (P43681 whole entry): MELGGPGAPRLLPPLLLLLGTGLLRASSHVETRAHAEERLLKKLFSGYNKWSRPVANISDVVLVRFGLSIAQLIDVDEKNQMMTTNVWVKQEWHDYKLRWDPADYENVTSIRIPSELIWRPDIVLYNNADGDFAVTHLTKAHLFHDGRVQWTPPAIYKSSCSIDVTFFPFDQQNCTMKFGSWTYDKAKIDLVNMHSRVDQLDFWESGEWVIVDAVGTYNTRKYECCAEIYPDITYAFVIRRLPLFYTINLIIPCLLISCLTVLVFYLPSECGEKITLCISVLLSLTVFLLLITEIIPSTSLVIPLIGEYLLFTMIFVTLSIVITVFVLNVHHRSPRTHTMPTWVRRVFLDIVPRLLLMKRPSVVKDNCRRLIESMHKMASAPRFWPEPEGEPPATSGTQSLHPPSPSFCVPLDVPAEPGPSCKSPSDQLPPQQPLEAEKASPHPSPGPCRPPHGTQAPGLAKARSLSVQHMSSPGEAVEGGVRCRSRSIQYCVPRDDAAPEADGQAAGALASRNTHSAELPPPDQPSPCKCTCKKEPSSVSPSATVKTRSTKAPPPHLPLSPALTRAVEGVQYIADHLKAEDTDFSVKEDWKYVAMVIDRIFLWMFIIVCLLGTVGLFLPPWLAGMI
Summary of the method: (§1)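 HEK tsA201 cells stably expressing the human receptor subtype, plated 24 h ahead at 37 °C, 5% CO2 in supplemented DMEM to a ~100% confluent monolayer. Washed with HEPES-buffered Krebs, loaded 1 h at room temperature with 50% Calcium 5 NW dye. Compounds as HCl salts from 0.01 M DMSO stocks, six concentrations 0.1–100 µM in HBK. Intracellular calcium fluorescence read every 1.5 s (ex 485/em 525 nm).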

[2] = target: T2, Neuronal acetylcholine receptor; alpha3/beta4 (Homo sapiens, UniProt P30926+P32297); experiment: Agonist activity at human alpha3beta4 nAChR; type: protein-complex assay; summary of the method: as §1
T2 sequence (P30926 whole entry): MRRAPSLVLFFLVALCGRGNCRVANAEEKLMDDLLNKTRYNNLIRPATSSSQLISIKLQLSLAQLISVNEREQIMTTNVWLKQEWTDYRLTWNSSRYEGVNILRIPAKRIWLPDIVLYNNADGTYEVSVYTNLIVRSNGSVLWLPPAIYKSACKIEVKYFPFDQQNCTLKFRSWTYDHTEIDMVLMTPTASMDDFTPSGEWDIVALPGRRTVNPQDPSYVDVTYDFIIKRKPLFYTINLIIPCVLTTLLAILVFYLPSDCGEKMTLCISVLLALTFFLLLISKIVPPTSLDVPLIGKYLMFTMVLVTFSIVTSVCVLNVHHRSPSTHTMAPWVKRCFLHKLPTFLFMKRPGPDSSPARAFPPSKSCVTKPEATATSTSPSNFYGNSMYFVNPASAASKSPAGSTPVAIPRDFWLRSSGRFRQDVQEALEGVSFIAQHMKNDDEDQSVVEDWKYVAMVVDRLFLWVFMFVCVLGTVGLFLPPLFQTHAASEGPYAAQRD
T2 sequence (P32297 whole entry): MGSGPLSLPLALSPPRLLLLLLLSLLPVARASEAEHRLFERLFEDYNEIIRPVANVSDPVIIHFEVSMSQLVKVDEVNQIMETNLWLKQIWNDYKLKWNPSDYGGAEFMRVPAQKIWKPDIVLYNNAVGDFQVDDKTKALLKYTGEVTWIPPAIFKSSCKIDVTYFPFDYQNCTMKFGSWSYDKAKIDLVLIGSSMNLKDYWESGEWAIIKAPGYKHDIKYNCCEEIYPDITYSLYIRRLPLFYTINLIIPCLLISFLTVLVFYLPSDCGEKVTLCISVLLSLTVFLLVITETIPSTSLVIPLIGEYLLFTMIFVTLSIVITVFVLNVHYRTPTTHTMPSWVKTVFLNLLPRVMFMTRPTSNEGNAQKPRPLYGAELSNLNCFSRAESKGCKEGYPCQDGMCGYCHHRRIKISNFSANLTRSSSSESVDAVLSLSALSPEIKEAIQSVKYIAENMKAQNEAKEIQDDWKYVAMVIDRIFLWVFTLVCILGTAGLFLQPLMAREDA

[3] = target: T1, Neuronal acetylcholine receptor; alpha4/beta2; experiment: Antagonist activity at human alpha4beta2 nAChR expressed in HEK-tsA201 cells assessed as inhibition of epibatidine-induced intracellular calcium level by fluorescence plate reader analysis; type: cell-based
Summary of the method: (§2)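 Stably transfected HEK tsA201 cells were plated 24 h ahead and grown at 37 °C, 5% CO2 in supplemented DMEM to a ~100% confluent monolayer. They were washed with HEPES-buffered Krebs, then loaded with 50% Calcium 5 NW dye for 1 h at room temperature. Compounds (HCl salts, six concentrations 0.1–100 µM, DMSO <1%) were tested against 1 µM epibatidine. Fluorescence was read at ex 485/em 525 nm every 1.5 s.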

[4] = target: T1, Neuronal acetylcholine receptor; alpha4/beta2; experiment: Non-competitive antagonist activity at human alpha4beta2 nAChR expressed in HEK-tsA201 cells assessed as intracellular calcium level at 0.1 to 100 uM by fluorescence plate reader analysis in presence of epibatidine; type: cell-based
Summary of the method: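 Epibatidine concentration-response curves were run with and without test compound on hα4β2-expressing HEK tsA201 cells. The read-out was the calcium accumulation assay: cells loaded with Calcium 5 NW dye for 1 h at room temperature in HEPES-buffered Krebs, fluorescence read at ex 485/em 525 nm every 1.5 s. Compound dilutions of 0.1–100 µM were made from DMSO stocks, with DMSO below 1%.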

[5] = target: T2, Neuronal acetylcholine receptor; alpha3/beta4; experiment: Antagonist activity at human alpha3beta4 nAChR expressed in HEK-tsA201 cells assessed as inhibition of epibatidine-induced intracellular calcium level by fluorescence plate reader analysis; type: cell-based; summary of the method: as §2
Homo sapiens = species on record: Homo sapiens; experiment: Selectivity ratio of IC50 for human alpha3beta4 nAChR to IC50 for human alpha4beta2 nAChR

Structure (SMILES)	Activity [1]	Activity [2]	IC50 [3] [µM]	Activity [4]	IC50 [5] [µM]	Ratio IC50 (Homo sapiens)
CCCCCCNc1cccc(NC(=O)c2ccc(OCCC)cc2)n1	inactive	inactive	–	–	–	–
CCCOc1ccc(C(=O)Nc2cccc(Nc3ccccc3)n2)cc1	inactive	inactive	–	–	–	–
C=CCOc1ccc(C(=O)Nc2cccc(NCCCC)n2)cc1	inactive	inactive	–	–	–	–
C=CCOc1ccc(C(=O)Nc2cccc(CC)n2)cc1	inactive	inactive	–	–	–	–
CNC1(C)C2CCC(C2)C1(C)C (stereo not drawn) [MECAMYLAMINE]	–	–	0.6	–	–	–
CCCCCNc1cccc(NC(=O)c2ccc(OCCC)cc2)n1	inactive	inactive	–	–	–	–
CCCOc1ccc(C(=O)Nc2cccc(NCc3ccccc3)n2)cc1	inactive	inactive	–	–	–	–
C=CCOc1ccc(C(=O)Nc2cccc(C)n2)cc1	inactive	inactive	–	Active	–	–
CCCOc1ccc(C(=O)Nc2cccc(Nc3ccc(Cl)cc3)n2)cc1	inactive	inactive	–	–	–	–
CCCOc1ccc(C(=O)Nc2cccc(Nc3ccc(F)cc3)n2)cc1	inactive	inactive	–	–	–	–
C=CCOc1ccc(C(=O)Nc2cccc(Cl)n2)cc1	inactive	–	–	–	–	–
C=C(C)COc1ccc(C(=O)Nc2cccc(C)n2)cc1	inactive	inactive	19.6	–	24.7	1.3
CCCCNc1cccc(NC(=O)c2ccc(OCCC)cc2)n1	inactive	inactive	–	–	–	–
CCOc1ccc(C(=O)Nc2cc(C)cc(C)n2)cc1	inactive	inactive	17.1	–	17.4	1
C=CCOc1ccc(C(=O)Nc2cccc(NCCC)n2)cc1	inactive	inactive	–	–	–	–
CCCOc1ccc(C(=O)Nc2cccc(CC)n2)cc1	inactive	inactive	–	–	–	–
C=CCOc1ccc(C(=O)Nc2ccccn2)cc1	inactive	inactive	–	–	–	–
CCCOc1ccc(C(=O)Nc2cccc(N3CCCCC3)n2)cc1	inactive	inactive	–	–	–	–
CCCNc1cccc(NC(=O)c2ccc(OCCC)cc2)n1	inactive	inactive	–	–	–	–
COc1cc2c3cc1Oc1cc(ccc1O)C[C@@H]1c4c(cc(OC)c(O)c4Oc4ccc(cc4)C[C@@H]3N(C)CC2)CC[N+]1(C)C	–	–	9.2	–	6.8	–
C=CCOc1ccc(C(=O)Nc2cccc(Br)n2)cc1	inactive	inactive	–	–	–	–
CCCOc1ccc(C(=O)Nc2cccc(Nc3cccc(F)c3)n2)cc1	inactive	inactive	–	–	–	–
CCCOc1ccc(C(=O)Nc2cccc(Nc3ccc(OC)cc3)n2)cc1	inactive	inactive	–	–	–	–
CCCOc1ccc(C(=O)Nc2cnccn2)cc1	inactive	inactive	23.2	–	–	–
C#CCOc1ccc(C(=O)Nc2cccc(C)n2)cc1	inactive	inactive	19.4	–	21.7	1.1
CCCOc1ccc(C(=O)Nc2cccc(Br)n2)cc1	inactive	–	–	–	–	–
CCCOc1ccc(C(=O)Nc2cccc(Nc3ccccc3F)n2)cc1	inactive	inactive	–	–	–	–
CCCOc1ccc(C(=O)Nc2cccc(Cl)n2)cc1	inactive	–	–	–	–	–
